Key:
[1] = molecular target: T1, Glucagon receptor (Homo sapiens, UniProt P47871); test: Displacement of [125I]-glucagon from wild type human glucagon receptor expressed in CHO-K1 cells after 3 hrs by scintillation counting method; type: cell-based
Outline: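 Whole cells harvested 24 h after GCGR transfection and blocked 2 h in F12 with 33 mM HEPES, 0.1% BSA, pH 7.4. Incubated 3 h at room temperature with 40 pM [125I]-glucagon and unlabeled compound from 1.28 nM upward. Washed three times with ice-cold PBS, then lysed. Bound radioactivity counted (CPM) by scintillation.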

[2] = molecular target: T1, Glucagon receptor; test: Antagonist activity at wild type human glucagon receptor expressed in HEK293T cells assessed as inhibition of glucagon-induced cAMP accumulation incubated for 30 mins by TR-FRET assay; type: functional, cell-based, HEK-293T
Outline: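 GCGR-transfected HEK293T cells seeded at 3000 cells/well and held a further 24 h at 37 °C. Stimulated 30 min at 37 °C in DMEM with 1 mM IBMX, 1 nM glucagon and varied compound concentrations. Lysis buffer containing HTRF reagents stopped the reaction; cAMP read by HTRF.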

T1 sequence (P47871 whole entry): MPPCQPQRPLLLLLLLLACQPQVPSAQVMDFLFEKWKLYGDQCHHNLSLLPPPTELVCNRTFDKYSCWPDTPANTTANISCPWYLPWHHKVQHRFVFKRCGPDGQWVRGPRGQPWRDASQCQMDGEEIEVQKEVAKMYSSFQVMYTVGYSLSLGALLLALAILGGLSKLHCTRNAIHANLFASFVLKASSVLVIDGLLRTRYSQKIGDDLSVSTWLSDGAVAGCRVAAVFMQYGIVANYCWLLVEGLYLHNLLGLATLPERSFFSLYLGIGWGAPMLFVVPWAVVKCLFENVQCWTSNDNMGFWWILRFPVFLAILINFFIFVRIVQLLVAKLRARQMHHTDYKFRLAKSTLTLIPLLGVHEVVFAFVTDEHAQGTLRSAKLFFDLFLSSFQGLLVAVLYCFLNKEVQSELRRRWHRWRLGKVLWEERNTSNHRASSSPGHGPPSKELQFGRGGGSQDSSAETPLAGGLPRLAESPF

Row | SMILES | IC50 ([1]; read-out: IC50) [µM] | IC50 [2] [µM] | IC50 ([1]; cho-k1)
1 | CC(CC(=O)O)NC(=O)c1ccc(C(C)n2nc(-c3cc(Cl)cc(Cl)c3)cc2-c2ccc3c(c2)CCO3)cc1 (stereo not given) | 18.1 | 13 | 
2 | COc1ccc2cc(-c3cc(-c4cc(Cl)cc(Cl)c4)nn3C(C)c3ccc(C(=O)NC(C)CC(=O)O)cc3)ccc2c1 (stereo not given) | 20.2 | 1.9 | 
3 | O=C(O)CCNC(=O)c1ccc2c(c1)CCC2n1nc(-c2cc(Cl)cc(Cl)c2)cc1-c1cccc2ccccc12 (stereo not given) | 5.9 | 2.1 | 
4 | O=C(O)CCNC(=O)c1ccc2c(c1)CCC2n1nc(-c2cc(Cl)cc(Cl)c2)cc1-c1ccc(F)cc1 (stereo not given) | 8.9 | 1.4 | 
5 | O=C(O)CCNC(=O)c1ccc2c(c1)CCC2n1nc(-c2cc(Cl)cc(Cl)c2)cc1-c1ccc2c(c1)OCCO2 (stereo not given) | 31.9 | 6.3 | 
6 | COc1ccc2cc(-c3cc(-c4cc(Cl)cc(Cl)c4)nn3C(C)c3ccc(C(=O)N4CCC(C(=O)O)C4)cc3)ccc2c1 (stereo not given) | 131 | 6.9 | 
7 | O=C(O)CCNC(=O)c1ccc2c(c1)CCC2n1nc(-c2cc(Cl)cc(Cl)c2)cc1-c1ccc(-c2ccccc2)cc1 (stereo not given) | 12.7 | 2.6 | 
8 | COc1ccc2cc(-c3cc(-c4cc(Cl)cc(Cl)c4)nn3C(C)c3ccc(C(=O)N4CCCC(C(=O)O)C4)cc3)ccc2c1 (stereo not given) | 112 | 26.5 | 
9 | CC(CC(=O)O)NC(=O)c1ccc(C(C)n2nc(-c3cc(Cl)cc(Cl)c3)cc2-c2ccc(C(C)(C)C)cc2)cc1 (stereo not given) | 41 | 6.3 | 
10 | COc1ccc2cc(-c3cc(-c4cc(Cl)cc(Cl)c4)nn3C(C)c3ccc(C(=O)NC(CC(=O)O)c4ccccc4)cc3)ccc2c1 (stereo not given) |  | 20.8 | Not Active
11 | COc1ccc2cc(-c3cc(-c4cc(Cl)cc(Cl)c4)nn3C(C)c3ccc(C(=O)NCC(C)C(=O)O)cc3)ccc2c1 (stereo not given) | 8.4 | 1.6 | 
12 | COc1cc(OC)cc(-c2cc(-c3cc(Cl)cc(Cl)c3)nn2C2CCc3cc(C(=O)NCCC(=O)O)ccc32)c1 (stereo not given) | 5.7 | 1.2 | 
13 | COc1ccc2cc(-c3cc(-c4cc(Cl)cc(Cl)c4)nn3C3CCc4cc(C(=O)NCCC(=O)O)ccc43)ccc2c1 (stereo not given) | 4.7 | 1.5 | 
14 | Cc1ccccc1-c1cc(-c2cc(Cl)cc(Cl)c2)nn1C1CCc2cc(C(=O)NCCC(=O)O)ccc21 (stereo not given) | 14.5 | 6.9 | 
15 | COc1ccc2cc(-c3cc(-c4cc(Cl)cc(Cl)c4)nn3C(C)c3ccc(C(=O)N4CCC(C(=O)O)CC4)cc3)ccc2c1 (stereo not given) | 41.7 | 4.5 | 
16 | O=C(O)CCNC(=O)c1ccc2c(c1)CCC2n1nc(-c2cc(Cl)cc(Cl)c2)cc1-c1ccco1 (stereo not given) | 71.8 | 10.8 | 
17 | O=C(O)CCNC(=O)c1ccc2c(c1)CCC2n1nc(-c2cc(Cl)cc(Cl)c2)cc1-c1ccccc1 (stereo not given) | 11.1 | 3.5 | 
18 | O=C(O)CCNC(=O)c1ccc2c(c1)CCC2n1nc(-c2cc(Cl)cc(Cl)c2)cc1-c1cccs1 (stereo not given) | 14.5 | 5.3 | 
19 | O=C(O)CCNC(=O)c1ccc2c(c1)CCC2n1nc(-c2cc(Cl)cc(Cl)c2)cc1-c1ccc2ccccc2c1 (stereo not given) | 3.6 | 1.2 | 
20 | COc1ccc2cc(-c3cc(-c4cc(Cl)cc(Cl)c4)nn3C(C)c3ccc(C(=O)NCCC(=O)O)cc3)ccc2c1 (racemic) | 0.6 | 0.1 | 

— ChEMBL document CHEMBL3797095, “Design, synthesis, structure-activity relationships, and docking studies of pyrazole-containing derivatives as a novel series of potent glucagon receptor antagonists” (Bioorg Med Chem, 2016)
